Some results are limits rather than exact numbers.

Experimental findings from ChEMBL document CHEMBL3091410, “Enmein-type 6,7-seco-ent-kauranoids from Isodon sculponeatus” (J Nat Prod, 2013) are described below.

For one assay, the system named is SMMC-7721. The experiment in a line: Cytotoxicity against human SMMC7721 cells after 48 hrs by MTS assay. The class given is functional, cell-based. To be noted: SMMC-7721, 48 h. The method, boiled down:
(§1)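 Lines obtained from ATCC, grown in RPMI-1640 or DMEM with 10% FBS at 37 °C, 5% CO2. Adherent cells seeded at 1 × 10^5 cells/mL and allowed to attach 12 h; suspension cells seeded just before dosing. Range of concentrations tested in triplicate for 48 h. MTS then added for 4 h at 37 °C, cells lysed in 20% SDS-50% DMF, OD read at 490 nm. IC50 by Reed and Muench method.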
On the technique in general: Tetrazolium dyes change colour on reduction, which living cells bring about.

The next assay has as its system MCF7. The experiment in a line: Cytotoxicity against human MCF7 cells after 48 hrs by MTS assay. The assay is classed as functional, cell-based. To be noted: MCF7, 48 h. In outline:
as §1

Another assay relates to A549. Nature of the assay: Cytotoxicity against human A549 cells after 48 hrs by MTS assay. To be noted: A549, 48 h. The assay is classed as functional, cell-based. In outline: as §1
Assay [1] has as its system SW480. The experiment in a line: Cytotoxicity against human SW480 cells after 48 hrs by MTS assay. The class given is functional, cell-based. To be noted: SW480, 48 h. The method, boiled down: as §1
The next assay deals with HL-60. Nature of the assay: Cytotoxicity against human HL60 cells after 48 hrs by MTS assay. The class given is functional, cell-based. To be noted: HL-60, 48 h. The method, boiled down: as §1
The test system of assay [2] is SW480. Nature of the assay: Potency index, ratio of cisplatin IC50 to compound IC50 for human SW480 cells. The assay is classed as functional.
Another assay deals with RAW264.7. The experiment in a line: Inhibition of LPS-stimulated NO production in mouse RAW264.7 cells after 18 hrs by Griess assay. The class given is functional, cell-based. To be noted: RAW264.7, 18 h. The method, boiled down: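 RAW264.7 macrophages, 2 × 10^5 cells/well in RPMI 1640 with 10% FBS, preincubated 24 h. Serial dilutions up to 25 μM (DMSO stock diluted in medium) given with 1 μg/mL LPS for 18 h. Supernatant mixed 1:1 with Griess reagent, in triplicate, 5 min; absorbance at 570 nm. Parallel MTS viability check under the same 18 h conditions.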
In general terms: Griess reagent forms a coloured azo dye with nitrite.

`C=C1[C@@H]2CC[C@@H]3[C@](C2)(C(=O)O[C@H]2CCC(C)(C)[C@H]4[C@H](O)OC[C@@]243)[C@@H]1O`: the IC50 in the assay on SMMC-7721, in the assay with MCF7, in the assay with A549, in the assay with SW480 [1] and in the assay on HL-60 was greater than 40 µM throughout.

As to `C=C1C(=O)[C@]23C[C@H]1CC[C@H]2[C@@]12CO[C@@H](O)[C@@H]1C(C)(C)CC[C@@H]2OC3=O`, the “Ratio IC50” value with SW480 [2] was 15. The IC50 with SMMC-7721 was 3.5 µM; with RAW264.7, 2.2 µM; in the assay on MCF7, 2.6 µM; in the assay with A549, 3.2 µM; with SW480 [1], 1 µM; in the assay with HL-60 it was 2.8 µM.

For `C=C1[C@H]2C[C@@]3(C(=O)O[C@H]4CCC(C)(C)[C@H]5[C@H](O)OC[C@@]45[C@@H]3[C@@H]3O[C@@H]32)[C@@H]1O`, the IC50 in the assay on SMMC-7721, in the assay with MCF7, in the assay with A549, with SW480 [1] and in the assay on HL-60 was greater than 40 µM in each case.

Consider `C=C1[C@@H]2C=C[C@@H]3[C@](C2)(C(=O)O[C@H]2CCC(C)(C)[C@H]4[C@H](O)OC[C@@]243)[C@@H]1O`, for which the IC50 with SMMC-7721, in the assay with MCF7, in the assay on A549, with SW480 [1] and with HL-60 was greater than 40 µM each time.

On to `C=C1[C@@H](O)[C@]23C[C@@]1(O)C[C@@H](O)[C@H]2[C@]12CO[C@@H]4OC[C@](C)(CC[C@@H]1OC3=O)[C@@H]42`, for which the IC50 with SMMC-7721, with MCF7, in the assay on A549, with SW480 [1] and in the assay with HL-60 was greater than 40 µM in each case.

On to `CC1(C)[C@H](O)C[C@@H]2OC(=O)[C@@]34C[C@@H](C[C@@H](O)[C@H]3[C@]23CO[C@@H](O)[C@H]13)[C@](C)(O)C4=O`, for which the IC50 in the assay on SMMC-7721, in the assay with MCF7, with A549, in the assay on SW480 [1] and in the assay with HL-60 was greater than 40 µM each time.

As for `C=C1C(=O)[C@]23C[C@H]1CC[C@H]2[C@@]12CO[C@@H](O)[C@@H]1C(C)(C)[C@@H](O)C[C@@H]2OC3=O` [ENEMIN], the IC50 with SMMC-7721, with MCF7, in the assay with A549, in the assay with SW480 [1] and in the assay on HL-60 was greater than 40 µM throughout.

As to `C=C1C(=O)[C@]23C[C@H]1C[C@H](O)[C@H]2[C@@]12CO[C@@H](O)[C@@H]1C(C)(C)CC[C@@H]2OC3=O` [EPINODOSIN], the IC50 with SMMC-7721, in the assay with MCF7, with A549, with SW480 [1] and with HL-60 was greater than 40 µM throughout.

On to `C=C1C(=O)[C@]23C[C@H]1C[C@@H](O)[C@H]2[C@@]12CO[C@@H](O)[C@@H]1C(C)(C)CC[C@@H]2OC3=O` [NODOSIN], for which the IC50 in the assay with SMMC-7721 is 27 µM; with RAW264.7, 18.4 µM; in the assay on MCF7 it was 23.5 µM; with A549, greater than 40 µM; in the assay on SW480 [1], 12.1 µM; in the assay with HL-60 it was 15 µM.

For the molecule `CC(=O)O[C@H]1C(=O)[C@@]2(C)[C@H]([C@H](OC(=O)c3ccccc3)[C@]3(O)C[C@H](OC(=O)[C@H](O)[C@@H](NC(=O)c4ccccc4)c4ccccc4)C(C)=C1C3(C)C)[C@]1(OC(C)=O)CO[C@@H]1C[C@@H]2O` [PACLITAXEL], the half-inhibitory concentration (IC50) in the assay on SMMC-7721, in the assay on MCF7, with A549, in the assay with SW480 [1] and in the assay with HL-60 was less than 0.008 µM in each case.

In the case of `C=C1C(=O)[C@]23C[C@H]1C[C@@H](O)[C@H]2[C@]12CO[C@@H]4OC[C@](C)(CC[C@@H]1OC3=O)[C@@H]42` [SCULPONEATIN A], the IC50 turned out to be 15.2 µM in the assay on SMMC-7721; 9.1 µM in the assay on RAW264.7; 15 µM in the assay on MCF7; 17.1 µM with A549; 3.5 µM in the assay on SW480 [1]; 12.7 µM with HL-60.

On to `C=C1[C@@H]2C[C@@H](O)[C@@H]3[C@](C2)(C(=O)O[C@H]2CC[C@@]4(C)CO[C@H]5OC[C@]23[C@H]54)[C@@H]1O` [SCULPONEATIN B], for which the IC50 in the assay with SMMC-7721, in the assay with MCF7, in the assay on A549, with SW480 [1] and with HL-60 was greater than 40 µM throughout.

As a reminder, the IC50 is the concentration needed to halve the response being measured. The low end stands for higher potency, the high end for lower potency.
